Converted amounts (≈) assume the structure as drawn.
Legend:
[1] = tested on: Human immunodeficiency virus 1; test: Antiviral activity against HIV-1 […] infected in thymidine kinase deficient human C8166 cells; type: functional, organism-based, 3B
[2] = tested on: Human immunodeficiency virus 1; test: Antiviral activity against wild type HIV-1 3B infected in human MT4 cells; type: functional, organism-based; details: Human immunodeficiency virus 1, 3B
How it was run: (§1)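 MT4 cells infected with HIV-1 (III_B) or HIV-2 (ROD), run in parallel with stavudine as positive control; antiviral IC50 and cytotoxic CC50 determined, selectivity index derived.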

[3] = Selectivity index, ratio of CC50 for human MT4 cells to IC50 for antiviral activity against HIV-1 IIIB infected in MT4 cells; type: toxicity, cell-based; details: read-out: Ratio CC50/IC50
How it was run: (§2)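 MT4 cells infected with HIV-1 IIIB or HIV-2 ROD and tested in parallel with stavudine (d4T) as positive control. Antiviral IC50 and cytotoxic CC50 were both determined in MT4 cells. Selectivity index is CC50/IC50.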

[4] = Selectivity index, ratio of CC50 for human MT4 cells to IC50 for antiviral activity against HIV-2 ROD infected in human MT4 cells; type: toxicity, cell-based; details: read-out: Ratio CC50/IC50; how it was run: as §2
physchem = details: phosphate buffered saline, pH 7.4
[5] = Cytotoxicity against human MT4 cells; type: cell-based; how it was run: as §1
[6] = tested on: Human immunodeficiency virus 1; test: Antiviral activity against wild type HIV-1 3B infected in wild type human C8166 cells; type: functional, organism-based; details: Human immunodeficiency virus 1, 3B
[7] = tested on: Human immunodeficiency virus 2; test: Antiviral activity against HIV-2 ROD infected in human MT4 cells; details: Human immunodeficiency virus 2, ISOLATE ROD
[8] = tested on: Human immunodeficiency virus 1; test: Potency index, ratio of stavudine IC50 to test compound IC50 for antiviral activity against wild type HIV-1 3B infected in wild type human C8166 cells; type: functional
[9] = Prodrug activation in acetone-d6 and Trizma buffer assessed as carboxypeptidase Y (unknown origin)-mediated (S)-2-((((2S,5R)-5-(5-methyl-2,4-dioxo-3,4-dihydropyrimidin-1(2H)-yl)-2,5-dihydrofuran-2-yl)methoxy)oxidophosphorylamino)propanoate metabolite formation at 5 mg incubated for 7 mins to 2 hrs by 31P NMR analysis; type: ADME, Homo sapiens
How it was run: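 Compound dissolved in acetone-d6 with Trizma buffer (pH 7.6), treated with carboxypeptidase Y; ³¹P NMR spectra recorded over time, blank spectrum at 25 °C, conversion of parent diastereoisomer peaks to the intermediate monitored by chemical shift changes.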

[10] = tested on: Human immunodeficiency virus 1; test: Potency index, ratio of stavudine IC50 to test compound IC50 for antiviral activity against HIV-1 3B infected in human MT4 cells; type: functional
How it was run: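 MT4 cells infected with HIV-1 (IIIB) or HIV-2 (ROD). Test compounds were assayed alongside stavudine as the positive control, and antiviral IC50 was determined for each. Cytotoxicity (CC50) and selectivity index were determined in the same screen.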

[11] = tested on: Human immunodeficiency virus 2; test: Potency index, ratio of stavudine IC50 to test compound IC50 for antiviral activity against HIV-2 ROD infected in human MT4 cells
[12] = Prodrug activation in acetone-d6 and Trizma buffer assessed as carboxypeptidase Y (unknown origin)-mediated 3-(pentafluoro-lambda6-sulfanyl)phenol metabolite formation at 5 mg incubated for 1.25 hrs by 19F NMR analysis; type: ADME, Homo sapiens
[13] = Human immunodeficiency virus 1, 3B, C8166, read-out: IC50

IC50 [1] | IC50 [2] [nM] | solubility kinetic at 2 h (physchem) [µM] | IC50 [6] [nM] | IC50 [7] [nM] | Drug metabolism [9] | Drug metabolism [12] | SMILES | selectivity ratio [3] | selectivity ratio [4] | CC50 [5] [nM] | IC50 [1, 13] [nM] | Ratio IC50 [8] | Ratio IC50 [10] | Ratio IC50 [11]
Not Active | 41 | > 100 | 39 | 49 | – | – | COC(=O)[C@H](C)NP(=O)(OC[C@@H]1C=C[C@H](n2cc(C)c(=O)[nH]c2=O)O1)Oc1cccc(C(F)(F)F)c1 (stereo partly specified) | 1610 | 1350 | 66100 | – | – | – | –
– | 30 | > 100 | 54 | 36 | Metabolite_Detected | Metabolite_Detected | COC(=O)[C@H](C)NP(=O)(OC[C@@H]1C=C[C@H](n2cc(C)c(=O)[nH]c2=O)O1)Oc1cccc(S(F)(F)(F)(F)F)c1 (stereo partly specified) | 1750 | 1460 | 52600 | 335 | 75 | >10 | >10
– | – | 10 to 30 (≈ 4.8 to 14.4 µg/mL) | – | – | – | – | COC(=O)C1=C(C)NC(C)=C(C(=O)OCCN(C)Cc2ccccc2)C1c1cccc([N+](=O)[O-])c1 (stereo unspecified) [NICARDIPINE] | – | – | – | – | – | – | –
Not Active | 400 | > 100 | 4060 | 450 | – | – | Cc1cn([C@H]2C=C[C@@H](CO)O2)c(=O)[nH]c1=O [STAVUDINE] | 782 | 695 | 313000 | – | – | – | –

SMILES | IC50 [1] | IC50 [2] [nM] | solubility kinetic at 2 h (physchem) [µM] | IC50 [6] [nM] | IC50 [7] [nM] | Drug metabolism [9] | Drug metabolism [12] | selectivity ratio [3] | selectivity ratio [4] | CC50 [5] [nM] | IC50 [1, 13] [nM] | Ratio IC50 [8] | Ratio IC50 [10] | Ratio IC50 [11]
COC(=O)[C@H](C)NP(=O)(OC[C@@H]1C=C[C@H](n2cc(C)c(=O)[nH]c2=O)O1)Oc1ccccc1 (stereo partly specified) | – | 210 | – | 300 | 270 | – | – | 1200 | 930 | 251000 | 320 | – | – | –
COC(=O)[C@H](C)NP(=O)(OC[C@@H]1C=C[C@H](n2cc(C)c(=O)[nH]c2=O)O1)Oc1ccc(C(F)(F)F)cc1 (stereo partly specified) | – | 37 | > 100 | 22 | 47 | – | – | 1160 | 912 | 42900 | 75 | 180 | – | –
